Measurements of several laboratories.
Protocols differ between the studies behind these lines.
Target: Mitogen-activated protein kinase kinase kinase kinase 1 (MAP4K1, Homo sapiens, UniProt Q92918)

COc1cc2nccc(Oc3ccc(NC(=O)c4c5n(n(-c6ccc(F)cc6)c4=O)CCCC5)cc3)c2cc1OC  inhibition (enzyme activity, inhibitor; 0.1 µM): 11%
O=C(Nc1cnn(-c2csc(C(=O)NC3COC3)c2)c1)Nc1ccccc1Cl  remaining activity (enzyme activity, inhibitor; 5 µM): 132%
CCS(=O)(=O)c1cc2cc(C[C@](O)(CC(C)(C)c3ccc(F)cc3C(N)=O)C(F)(F)F)[nH]c2cn1  remaining binding (cell-free assay, competition with immobilised ligand; 1 µM): 100%
Cc1sc(C(=O)NC2COC2)cc1-n1cc(NC(=O)Nc2c(F)cccc2Cl)cn1  remaining activity (enzyme activity, inhibitor; 10 µM): 99.2%
Cc1ccc(C(=O)NCc2ccsc2)cc1C#Cc1cn(C(C)C)c2ncnc(N)c12  activity vs control (enzyme activity, inhibitor; 1 µM): 85%
Nc1ncnc2occ(-c3ccc(NC(=O)Nc4cc(C(F)(F)F)ccc4F)cc3)c12  remaining signal (cell-free assay, inhibitor; 20 µM): 0.7%
CC(C)(O)[C@H]1CC[C@H](Nc2ccc3ncc(-c4cccc(C(F)(F)F)c4)n3n2)CC1  remaining activity (enzyme activity, inhibitor; 1 µM): 79.6%
CC(=O)N1CCC(c2ccc(C(=O)NC(=N)N)cc2C(F)(F)F)CC1  remaining binding (cell-free assay, competition with immobilised ligand; 1 µM): 100%
CN1CC(Oc2cnc(C#N)cc2-c2ccn3nc(NC(=O)C4CC4)cc3c2)C1  inhibition (enzyme activity, inhibitor; 1 µM): 4%
CC/C(=N\NC(=O)NCc1cccc(O)c1)c1ccc(O)c(C)c1O  inhibition (enzyme activity, inhibitor; 0.1 µM): 17.1%
COc1cc(Cl)c(C(=O)N[C@@H](CN[C@H]2CC[C@@H](N)CC2)Cc2ccc(C#N)cc2)cc1-c1ccc(CN[C@H](C)c2ccc(C)cc2)o1  remaining activity (enzyme activity, inhibitor; 1 µM): 96%
Cc1ccc(C(=O)Nc2ccc(CN3CCN(C)CC3)c(C(F)(F)F)c2)cc1C#Cc1cnc2cccnn12  remaining activity (enzyme activity, inhibitor; 23.5 nM): 8.5%
